Measurements: ChEMBL document CHEMBL4689842, “EUbOPEN Chemogenomics Library wave 1” (2021)

Test system: U2OS
Assay: Multiplex assay against U2OS
Type: toxicity, cell-based
Settings: human
Procedure, shortened: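 Live cells were stained at seeding with Hoechst33342, BioTracker Green Microtubule Cytoskeleton Dye, MitoTracker Red and Annexin V Alexa Fluor 680. Following compound addition, they were imaged on a CQ1 microscope at 37°C and 5% CO2 and gated by CellPathfinder machine learning into Hoechst high-intensity objects or normal cells, with normal cells split into healthy, pyknosed or fragmented nuclei and pyknosed cells into mitotic or apoptotic. Tubulin, mitochondrial-mass and membrane-permeability phenotypes are per cents of healthy-nucleus cells.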

[1] = 12 h, 1 µM, compound concentration 1 uM, replicate 1
[2] = 12 h, 1 µM, compound concentration 1 uM, replicate 2
[3] = 12 h, 10 µM, compound concentration 10 uM, replicate 1
[4] = 12 h, 10 µM, compound concentration 10 uM, replicate 2
[5] = 24 h, 1 µM, compound concentration 1 uM, replicate 1
[6] = 24 h, 1 µM, compound concentration 1 uM, replicate 2
[7] = 24 h, 10 µM, compound concentration 10 uM, replicate 1
[8] = 24 h, 10 µM, compound concentration 10 uM, replicate 2
[9] = 48 h, 1 µM, compound concentration 1 uM, replicate 1
[10] = 48 h, 1 µM, compound concentration 1 uM, replicate 2
[11] = 48 h, 10 µM, compound concentration 10 uM, replicate 1
[12] = 48 h, 10 µM, compound concentration 10 uM, replicate 2

Compound: Cl.NC[C@@H]1O[C@H](C23CC4CC(CC(C4)C2)C3)Cc2c1ccc(O)c2O
- Population Apoptotic (%) [1]: 60%
- Population Fragmented Nuclei (%) [1]: 10%
- Population Healthy Nuclei (%) [1]: 80%
- Population Hoechst High Intensity Objects (%) [1]: 7%
- Population Membrane Permeable-Phenotype (%) [1]: 5%
- Population Mitochondria Different-Phenotype (%) [1]: 11%
- Population Mitotic Cells (%) [1]: 40%
- Population Normal (%) [1]: 92%
- Population Pyknosed Nuclei (%) [1]: 9%
- Population Tubulin-Different-Phenotype (%) [1]: 6%
- Total Cell Count [1]: 116
- Population Apoptotic (%) [2]: 0%
- Population Fragmented Nuclei (%) [2]: 6%
- Population Healthy Nuclei (%) [2]: 91%
- Population Hoechst High Intensity Objects (%) [2]: 3%
- Population Membrane Permeable-Phenotype (%) [2]: 2%
- Population Mitochondria Different-Phenotype (%) [2]: 9%
- Population Mitotic Cells (%) [2]: 100%
- Population Normal (%) [2]: 96%
- Population Pyknosed Nuclei (%) [2]: 2%
- Population Tubulin-Different-Phenotype (%) [2]: 10%
- Total Cell Count [2]: 95
- Population Apoptotic (%) [3]: 37%
- Population Fragmented Nuclei (%) [3]: 31%
- Population Healthy Nuclei (%) [3]: 36%
- Population Hoechst High Intensity Objects (%) [3]: 8%
- Population Membrane Permeable-Phenotype (%) [3]: 3%
- Population Mitochondria Different-Phenotype (%) [3]: 13%
- Population Mitotic Cells (%) [3]: 62%
- Population Normal (%) [3]: 92%
- Population Pyknosed Nuclei (%) [3]: 31%
- Population Tubulin-Different-Phenotype (%) [3]: 5%
- Total Cell Count [3]: 150
- Population Apoptotic (%) [4]: 52%
- Population Fragmented Nuclei (%) [4]: 39%
- Population Healthy Nuclei (%) [4]: 32%
- Population Hoechst High Intensity Objects (%) [4]: 10%
- Population Membrane Permeable-Phenotype (%) [4]: 9%
- Population Mitochondria Different-Phenotype (%) [4]: 22%
- Population Mitotic Cells (%) [4]: 47%
- Population Normal (%) [4]: 89%
- Population Pyknosed Nuclei (%) [4]: 27%
- Population Tubulin-Different-Phenotype (%) [4]: 27%
- Total Cell Count [4]: 76
- Population Apoptotic (%) [5]: 46%
- Population Fragmented Nuclei (%) [5]: 11%
- Population Healthy Nuclei (%) [5]: 79%
- Population Hoechst High Intensity Objects (%) [5]: 7%
- Population Membrane Permeable-Phenotype (%) [5]: 2%
- Population Mitochondria Different-Phenotype (%) [5]: 3%
- Population Mitotic Cells (%) [5]: 53%
- Population Normal (%) [5]: 92%
- Population Pyknosed Nuclei (%) [5]: 9%
- Population Tubulin-Different-Phenotype (%) [5]: 9%
- Total Cell Count [5]: 146
- Population Apoptotic (%) [6]: 42%
- Population Fragmented Nuclei (%) [6]: 8%
- Population Healthy Nuclei (%) [6]: 85%
- Population Hoechst High Intensity Objects (%) [6]: 2%
- Population Membrane Permeable-Phenotype (%) [6]: 5%
- Population Mitochondria Different-Phenotype (%) [6]: 10%
- Population Mitotic Cells (%) [6]: 57%
- Population Normal (%) [6]: 97%
- Population Pyknosed Nuclei (%) [6]: 6%
- Population Tubulin-Different-Phenotype (%) [6]: 12%
- Total Cell Count [6]: 114
- Population Apoptotic (%) [7]: 76%
- Population Fragmented Nuclei (%) [7]: 38%
- Population Healthy Nuclei (%) [7]: 33%
- Population Hoechst High Intensity Objects (%) [7]: 6%
- Population Membrane Permeable-Phenotype (%) [7]: 7%
- Population Mitochondria Different-Phenotype (%) [7]: 7%
- Population Mitotic Cells (%) [7]: 23%
- Population Normal (%) [7]: 93%
- Population Pyknosed Nuclei (%) [7]: 27%
- Population Tubulin-Different-Phenotype (%) [7]: 17%
- Total Cell Count [7]: 161
- Population Apoptotic (%) [8]: 92%
- Population Fragmented Nuclei (%) [8]: 50%
- Population Healthy Nuclei (%) [8]: 29%
- Population Hoechst High Intensity Objects (%) [8]: 18%
- Population Membrane Permeable-Phenotype (%) [8]: 26%
- Population Mitochondria Different-Phenotype (%) [8]: 26%
- Population Mitotic Cells (%) [8]: 7%
- Population Normal (%) [8]: 81%
- Population Pyknosed Nuclei (%) [8]: 20%
- Population Tubulin-Different-Phenotype (%) [8]: 26%
- Total Cell Count [8]: 80
- Population Apoptotic (%) [9]: 33%
- Population Fragmented Nuclei (%) [9]: 8%
- Population Hoechst High Intensity Objects (%) [9]: 6%
- Population Membrane Permeable-Phenotype (%) [9]: 0%
- Population Mitochondria Different-Phenotype (%) [9]: 14%
- Population Mitotic Cells (%) [9]: 66%
- Population Normal (%) [9]: 93%
- Population Pyknosed Nuclei (%) [9]: 9%
- Population Tubulin-Different-Phenotype (%) [9]: 12%
- Total Cell Count [9]: 198
- Population Apoptotic (%) [10]: 57%
- Population Fragmented Nuclei (%) [10]: 11%
- Population Healthy Nuclei (%) [10]: 82%
- Population Hoechst High Intensity Objects (%) [10]: 3%
- Population Membrane Permeable-Phenotype (%) [10]: 3%
- Population Mitochondria Different-Phenotype (%) [10]: 21%
- Population Mitotic Cells (%) [10]: 42%
- Population Normal (%) [10]: 96%
- Population Pyknosed Nuclei (%) [10]: 5%
- Population Tubulin-Different-Phenotype (%) [10]: 13%
- Total Cell Count [10]: 127
- Population Apoptotic (%) [11]: 84%
- Population Fragmented Nuclei (%) [11]: 33%
- Population Healthy Nuclei (%) [11]: 33%
- Population Hoechst High Intensity Objects (%) [11]: 13%
- Population Membrane Permeable-Phenotype (%) [11]: 20%
- Population Mitochondria Different-Phenotype (%) [11]: 16%
- Population Mitotic Cells (%) [11]: 16%
- Population Normal (%) [11]: 86%
- Population Pyknosed Nuclei (%) [11]: 32%
- Population Tubulin-Different-Phenotype (%) [11]: 37%
- Total Cell Count [11]: 180
- Population Apoptotic (%) [12]: 91%
- Population Fragmented Nuclei (%) [12]: 50%
- Population Healthy Nuclei (%) [12]: 27%
- Population Hoechst High Intensity Objects (%) [12]: 34%
- Population Membrane Permeable-Phenotype (%) [12]: 80%
- Population Mitochondria Different-Phenotype (%) [12]: 53%
- Population Mitotic Cells (%) [12]: 8%
- Population Normal (%) [12]: 65%
- Population Pyknosed Nuclei (%) [12]: 22%
- Population Tubulin-Different-Phenotype (%) [12]: 66%
- Total Cell Count [12]: 82
